Columns and labels:
Type in all cases: functional
Conditions in all cases: for CC50: read-out: CD50 (the source's name)
[1] = test system: HepG2; test: Cytotoxicity against human HepG2 cells by MTT assay
Summary of the method: (§1)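 MTT colorimetric read-out. The value is reported as CD50.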

[2] = test system: HeLa; test: Cytotoxicity against human HeLa cells by MTT assay; summary of the method: as §1
[3] = test system: OVCAR-3; test: Cytotoxicity against human OVCAR-3 cells by MTT assay; summary of the method: as §1

| SMILES | CC50 [1] | CC50 [2] | CC50 [3] | Activity [1] | Activity [2] | Activity [3] |
| --- | --- | --- | --- | --- | --- | --- |
| Cc1nc2c3c(c4ccc5c(c4c2o1)CCCC5(C)C)OCC3C (stereo unspecified) | 121 µM | 108 µM | 126 µM |  |  |  |
| C[C@H]1COC2=C1C(=O)C(=O)c1c2ccc2c1CCCC2(C)C [CRYPTOTANSHINONE] | 29.7 µM | 17.2 µM | 9.12 µM |  |  |  |
| Cc1nc2c(o1)c1c3c(ccc1c1occ(C)c21)C(C)(C)CCC3 [NEOSALVIANEN] | 59.2 µM | 63.9 µM | 74.6 µM |  |  |  |
| CC(C)C1=Cc2ccc3c4c([nH]c(c24)C1=O)C(=O)CC3(C)C [SALVIADIONE] | 137 µM | 178 µM | 169 µM |  |  |  |
| Cc1nc2c(o1)c1c(C)coc1c1ccc3c(c12)CCCC3(C)C [SALVIANEN] | 30.4 µM | 32.3 µM | 39.5 µM | Dose-dependent effect | Dose-dependent effect | Dose-dependent effect |
| Cc1coc2c1C(=O)C(=O)c1c-2ccc2c1CCCC2(C)C [TANSHINONE IIA] | 26.5 µM | 8.5 µM | 9.52 µM |  |  |  |

From ChEMBL document CHEMBL1141749, “Nitrogen-containing compounds from Salvia miltiorrhiza” (2005)
